According to ChEMBL document CHEMBL1123362, “Resolution, absolute configuration, and cholinergic enantioselectivity of (+)- and (-)-cis-2-methyl-5-[(dimethylamino)methyl]-1,3-oxathiolane methiodide” (1986):
Where “and” joins values, the source holds several entries; their conditions need not be identical. Equal entries are not always repeated.

Tests used:
[1] = Compound was evaluated for the ratio of ED50 of nicotinic agonist (N) and ED50 of muscarinic agonist (M); assay type: functional
[2] = Potency was evaluated on frog rectus abdominis; assay type: functional, Rectus abdominis muscle
Cavia porcellus = species: Cavia porcellus; assay: Potency was evaluated on guinea pig ileum; assay type: functional
In short: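 Isolated ileum strip in aerated (O₂ with 5% CO₂) Tyrode-type salt solution (glucose 5 mM) at 37 °C. Isotonic contractions recorded at 1 g loading tension. After 30 min equilibration, cumulative concentration-response curves were run without reaching supramaximal concentrations. Potency expressed as equipotent molar ratio versus carbachol. EPMR averages compared by t-test (p < 0.05).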

[3] = Equipotent molar ratio (EPMR) between ED50 and ED50 of carbachol calculated through the regression of the angular transformant of the fractional log concentration of agonist; assay type: functional

Compound	Ratio [1]	ED50 [2]	ED50 (Cavia porcellus)	Ratio [3]
C[N+](C)(C)CCOC(N)=O.[Cl-] [CARBACHOL]	19.2	4.04e-06	2.11e-07	1
C[C@H]1O[C@H](CN(C)C)CS1 (racemic) [listing 1 of 2 here]	61.6			
C[C@@H]1O[C@H](C[N+](C)(C)C)C[C@H]1O [MUSCARINE]	> 6300	>0.0005	7.94e-08	
C[C@H]1O[C@H](CN(C)C)CS1 (racemic) [listing 2 of 2 here]		1.7e-05	2.76e-07	
C[C@@H]1O[C@H](C[N+](C)(C)C)CS1 (stereo in doubt; (+)-1)	537			
C[C@@H]1O[C@H](C[N+](C)(C)C)CS1 (stereo in doubt; (-)-1)	64			
C[C@H]1O[C@H](CN(C)C)CS1 (stereo in doubt; (-)-10) [listing 1 of 2 here]		1.12e-05	4.2e-07	
C[C@H]1O[C@H](CN(C)C)CS1 (stereo in doubt; (+)-10) [listing 1 of 2 here]	30			3 and 4.5
C[C@H]1O[C@H](CN(C)C)CS1 (stereo in doubt; (-)-10) [listing 2 of 2 here]	26.6			2 and 2.8
C[C@H]1O[C@H](CN(C)C)CS1 (stereo in doubt; (+)-10) [listing 2 of 2 here]		1.84e-05	6.13e-07	
C[C@@H]1O[C@H](C[N+](C)(C)C)CS1 (racemic)	642			
